# Hits are enriched below; roughly 2.9% of the tested compounds scored in any of these assays.
# Autophagy HCS = alters autophagy in cells | calls only at 10 µM (by protocol) | 0.98% of 190,000 active | MEF GFP-LC3 puncta imaging; test concentration mostly 10 µM;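 active means percentage of spot-positive cells more than 3 SD above its plate mean, without a fluorescence outlier flag or 80% toxicity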;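 further: spot-positive cell cutoff set from DMSO-treated cells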
# b-catenin transl = alters nuclear translocation of beta-catenin in HeLa cells. 0.3% of 190,000 active. immunofluorescence imaging. AID 1665. nuclear translocation activity, % at 5 µM;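 active means nuclear translocation activity above 50% at 5 µM, with a well cell count of 50 or more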;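 further: per-cell ratio of nuclear to cytoplasmic median beta-catenin stain intensity; plate controls were DMSO negative control for no effect and GSK-3 inhibitor IX positive control for full effect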
#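 Read-out: Nuclear/cytoplasmic beta-catenin signal ratio, % activation | Assay system: Human HeLa cell line | Times: 24 h compound exposure at 37°C, 5% CO2 | Signal: Fluorescence imaging of beta-catenin antibody stain plus DAPI | Dosing: 5 µM primary, 0.02–20 µM confirmation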
# MT stabilizer = stabilizes microtubules in HeLa cells; 0.83% of 200,000 active; HeLa tubulin immunostaining HCS, 24 h; share of cells brighter than vehicle mean+2SD; AID 2205; % tubulin-high responders, % at 10 µM;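 active means plate Z-score above 3 for both tubulin-high and condensed-nucleus cell shares, with cell loss under 80%, at 10 µM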;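 further: anti alpha tubulin signal scored within the nucleus-defined area of each cell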
# Ins promoter up = MIN6 insulin promoter up-regulation; MIN6 insulin promoter-GFP reporter, high-content imaging; stronger effect = higher value; z-score at 5 µM; 0.3% of 190,000 active; AID 1625;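 active means z-score above 3 at 5 µM with at least 500 cells counted in the well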
# Wee1 stabilizer = inhibitors of human Wee1 degradation; reporter increase, % at 5 µM; 1.2% of 220,000 active; P30291; HeLa Luc-Wee1K328M stability, luciferase luminescence; 100% = proteasome inhibitor MG132 effect;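 active means activation above the mean of all tested compounds plus 3 SD, set per screening run, cut at about 8.8% in these data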;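 further: cells exposed to compound for 20 h before luminescence read; 0% = DMSO alone and 100% = MG132 at 30 µM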
# Target sequence (P30291 whole entry K328M): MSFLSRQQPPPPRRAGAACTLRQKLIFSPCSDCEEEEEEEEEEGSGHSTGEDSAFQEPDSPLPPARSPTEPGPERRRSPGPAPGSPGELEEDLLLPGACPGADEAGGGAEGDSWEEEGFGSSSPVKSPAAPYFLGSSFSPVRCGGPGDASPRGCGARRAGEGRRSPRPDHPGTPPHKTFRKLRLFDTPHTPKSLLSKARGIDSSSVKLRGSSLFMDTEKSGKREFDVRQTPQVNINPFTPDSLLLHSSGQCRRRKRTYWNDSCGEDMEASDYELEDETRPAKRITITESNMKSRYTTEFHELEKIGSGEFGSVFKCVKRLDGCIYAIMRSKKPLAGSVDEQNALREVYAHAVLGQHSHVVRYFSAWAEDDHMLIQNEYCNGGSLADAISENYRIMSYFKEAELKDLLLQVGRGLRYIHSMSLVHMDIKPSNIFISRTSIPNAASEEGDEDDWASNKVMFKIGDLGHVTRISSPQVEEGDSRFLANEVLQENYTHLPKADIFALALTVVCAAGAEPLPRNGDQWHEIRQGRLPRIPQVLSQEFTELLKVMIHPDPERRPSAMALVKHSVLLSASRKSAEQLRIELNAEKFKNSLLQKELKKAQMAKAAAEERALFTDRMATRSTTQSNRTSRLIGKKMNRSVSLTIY
# Active calls of the source: *; i = inactive; ? = inconclusive; . = no result given; + = active, no number.
SMILES,Autophagy HCS,b-catenin transl,MT stabilizer,Ins promoter up,Wee1 stabilizer
CCC(c1nnnn1Cc1ccc(OC)cc1)N(CCCO)Cc1cc2cc3c(cc2[nH]c1=O)OCO3 (stereo not given),i,-1,4,-0.92,9.2*
Cc1cc(NC(=O)CCSc2nc(-c3ccco3)cc(C(F)(F)F)n2)no1,i,-2,3,-1.1,0
O=C1C2N=NN(CC(=O)N3N=C(c4ccccc4)CC3c3ccc([N+](=O)[O-])cc3)C2C(=O)N1c1ccccc1 (stereo not given),i,0,1,-0.1,-2
CC1CCN(c2nc3ccc(C(=O)N4CCN(Cc5ccc6c(c5)OCO6)CC4)cc3s2)CC1,i,.,5,-1.4,-2
C=CCCC(=O)Nc1nc(C)c(-c2csc(Nc3cc(OC)ccc3OC)n2)s1,i,70*,31*,-2.6,-2
CC(C)(C)c1ccc(-c2nnc(SCC(=O)NC3CCS(=O)(=O)C3)n2N)cc1 (stereo not given),i,-2,3,1,3
CCn1nc(C(=O)Nc2nc3ccc(C)cc3s2)c2ccccc2c1=O,+,-3,4,-0.14,1
Cc1cc(NC(=O)c2cc(-c3ccco3)on2)nn1Cc1ccc(Cl)cc1,i,.,18*,.,-1
Cc1ccc(C(=O)Oc2ccc(/C=N/NC(N)=O)cc2)cc1,i,-3,5,0.7,0
CCc1ccc(CCC(=O)Nc2sc3c(c2C#N)CCCC3)o1,+,64*,17*,-0.19,0
Cc1sc2cc3c(c(C(=O)c4ccccc4)[n+]2c1C)-c1cccc2cccc-3c12,i,-1,3,?,-1
CC(/C=N/NC(=O)c1ccncc1)=C\c1ccc(C(C)C)cc1,i,1,2,3.2*,2
ClCC1NCC(c2ccccc2Cl)c2c1[nH]c1ccccc21 (stereo not given),i,1,5,0.03,3
Cc1cc(C)c(S(=O)(=O)Nc2ccc3c4c(cccc24)CC3)c(C)c1,i,0,15,-0.05,-1
COc1ccc(C(=O)O)cc1S(=O)(=O)NC(C)C,.,0,.,0.25,-2
COc1ccc(/C=N/NC(=O)c2cccc(O)c2)cc1Cn1nc(C)c([N+](=O)[O-])c1C,i,0,19*,0.42,4
CCc1cc(=O)oc2cc3occ(C)c3cc12,i,2,3,0.18,-3
CCOc1cc(S(=O)(=O)N2CC=C(c3ccc(F)cc3)CC2)c(OCC)cc1-n1cnnn1,i,1,45*,1,0
COc1ccccc1NC(=O)CCN1C(=O)c2ccccc2S1(=O)=O,i,1,2,-0.17,-3
CNC(=O)C1CC(=O)N/C(=N/N=C(\C)c2cccs2)S1 (stereo not given),i,0,4,3.7*,-4
CCOc1ccc(NCc2nnc(SCC(=O)Nc3cc(C)on3)n2-c2ccccc2OC)cc1,i,1,24*,.,1
CC1(C)Cc2nc3sc4c(SCC(=O)NCc5ccco5)ncnc4c3cc2CO1,i,59*,29*,-2.2,7
Cc1cccc(CC2S/C(=N/c3ccccn3)NC2=O)c1 (stereo not given),+,-1,3,0.18,-1
Cc1cccc(N2CCN(C(=S)c3ccc(-c4ccccc4[N+](=O)[O-])o3)CC2)c1,i,1,23*,-1.5,-2
Cc1ccc(-c2onc3ccc(C=O)cc23)cc1,i,.,1,.,-1
SMILES,Autophagy HCS,b-catenin transl,MT stabilizer,Ins promoter up,Wee1 stabilizer
CCCn1c(SCC(=O)OCC)nc(C(F)(F)F)cc1=O,i,1,4,0.11,-2
O=C(N/N=C\c1ccc(-c2ccc([N+](=O)[O-])cc2)o1)c1ccc2c(c1)OCO2,+,-2,4,0.48,0
Cc1c(O)cc2n(c1=O)-c1ccccc1C2(C)C,i,-3,5,.,-2
CCN(CC)c1ccc2c(c1)OC(N)=C(C#N)C2c1cccnc1 (stereo not given),+,65*,20*,-1.7,0
C(=N\Nc1nc(-c2ccccc2)cs1)/c1ccncc1,i,-1,1,0.02,-3
COc1ccccc1-c1nnc(Sc2nc([N+](=O)[O-])nn2C)o1,i,4,4,.,2
COc1cc(SC)ccc1C(=O)Nc1ncc(Cl)cc1Cl,+,1,4,-0.62,4
O=S(=O)(c1cnc[nH]1)N1CCCCCC1,i,-2,2,-0.04,13*
COC(=O)C1CCN(C(=O)COC(=O)CCc2nc3ccccc3c(=O)[nH]2)CC1,i,-2,2,-0.12,-3
CC1CN(c2nnc(NC(=O)c3ccccc3)s2)CC(C)O1 (stereo not given),i,-5,3,-0.09,2
CCOc1c(OC)cccc1C1CC(=O)Nc2cc3c(cc21)OCCO3 (stereo not given),i,7,22*,-1.6,1
CCCSc1nc(C)cc(C)c1C(N)=O,i,0,3,0.02,-1
CCCN(Cc1nnc(-c2ccccc2Cl)o1)C(=O)c1cc([N+](=O)[O-])cc([N+](=O)[O-])c1,i,0,6,0.43,-3
O=C(Cn1cnc2cc([N+](=O)[O-])ccc2c1=O)NC1CCS(=O)(=O)C1 (stereo not given),i,-6,8,0.03,4
CSC1=NC(C(Cl)(Cl)Cl)N=C(c2ccc(C)cc2)N1 (stereo not given),i,108*,8,0.72,8
Cc1cc(C)c(-n2c(SCCS(=O)(=O)c3ccc(F)cc3)n[nH]c2=O)c(C)c1,.,-2,.,.,0
COc1ccc(-c2c(C)oc3c(CN4CCN(C)CC4)c(O)ccc3c2=O)cc1,+,-4,5,1.4,-2
C/C(=N\N(c1ccccc1)c1ccccc1)c1ccco1,i,1,3,-0.8,0
CCn1cc(CNC(=S)Nc2cccc3ccccc23)cn1,i,-1,3,0.09,9.3*
Cc1ccc(C(=O)N2C(CC(=O)Nc3ccc(Cl)cc3)C(=O)NC3CCCCC32)cc1 (stereo not given),i,0,20*,0.01,6
O=C(CCN1CCN(c2ccccc2F)CC1)Nc1ccc2c(c1)OCO2,i,-2,4,0.25,4
C=CCSc1nnc(NC(=O)c2cccc(S(=O)(=O)N3CCOCC3)c2)s1,i,0,3,3.2*,5
COC(=O)c1cncc(C)c1,.,-1,.,0.09,-3
O=C1C2CCCN2C(c2ccco2)N1c1ccc(F)cc1 (stereo not given),i,-1,3,.,10*
Nc1nc(-c2ccccn2)nc(N)c1Cc1ccc(Cl)cc1Cl,+,1,3,0.29,0
COc1ccc(/C=N/NC(=O)c2[nH]nc3c2CCc2ccccc2-3)cc1OC,i,127*,22*,-0.35,4
CCOc1ccc2nc(SC3CC(=O)N(c4ccccc4)C3=O)sc2c1 (stereo not given),i,2,3,0.52,-1
O=C(N/N=C/c1ccc(Cl)cc1Cl)Nc1ccccc1,i,10,19*,-0.22,-2
O=C1/C(=C/c2ccccc2)Nc2ccccc21,i,0,2,-0.4,2
COc1ccc(OC)c(NC(=O)c2ccc3c(=O)n(CCc4ccccc4)c(=S)[nH]c3c2)c1,+,-2,7,0.76,0

# High-throughput results deposited in PubChem by several laboratories.
